{
  "source": "ChEMBL document CHEMBL1629663",
  "about": "“Postantibiotic effects of telavancin against 16 gram-positive organisms” (Antimicrob Agents Chemother, 2009)",
  "format_in_all_cases": "functional",
  "key": {"[1]": {"test_system": "Streptococcus agalactiae", "assay": "Antimicrobial activity against Streptococcus agalactiae HMC 5 assessed as time required to induce post antibiotic sub-MIC effect at 0.2 times MIC pre-exposed to Telavancin for 2 hrs by plate counting method", "details": "in the assay text read “for 1 hr” for “for 2 hrs”", "how_it_was_run": "(§1)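 Mueller-Hinton broth cultures of about 5 × 10^6 CFU/ml were pre-exposed to telavancin at 10× MIC for 1 h at 35°C, then diluted 1:1,000. Telavancin was re-added to final 0.2, 0.3 or 0.4× MIC, alongside a drug-free tube. Viable counts were taken before exposure, after dilution, then every 2 h until McFarland no. 1 turbidity. Duration comes from log10 CFU/ml-versus-time plots; two separate experiments with fresh inocula.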"}, "[2]": {"test_system": "Enterococcus faecalis", "assay": "Antimicrobial activity against Enterococcus faecalis HMC 571 assessed as time required to induce sub-MIC effect at 0.4 times MIC exposed for 2 hrs by plate counting method", "how_it_was_run": "(§2)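 Unexposed Mueller-Hinton broth cultures (about 5 × 10^6 CFU/ml, 35°C) were handled as in the PA-SME set but without the 10× MIC pre-exposure. They were diluted 1:1,000, then given telavancin at final 0.2, 0.3 or 0.4× MIC, with a drug-free control. Viable counts were taken every 2 h until McFarland no. 1 turbidity. Effect duration comes from log10 CFU/ml-time plots; two separate experiments with new inocula.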"}, "[3]": {"test_system": "Staphylococcus aureus", "assay": "Antimicrobial activity against vancomycin-intermediate-, methicillin-resistant Staphylococcus aureus 1287 assessed as time required to induce sub-MIC effect at 0.3 times MIC […] by plate counting method", "how_it_was_run": "(§3)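 SME, viable plate count method: no prior drug exposure. About 5 × 10^6 CFU/ml in Mueller-Hinton broth at 35°C received 0.2, 0.3 or 0.4× MIC, alongside a drug-free tube. Counts were taken at the start, then every 2 h until McFarland no. 1 turbidity, as log10 CFU/ml against time. Two separate experiments, each with a new inoculum.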"}, "[4]": {"test_system": "Staphylococcus aureus", "assay": "Antimicrobial activity against vancomycin-intermediate-, methicillin-resistant Staphylococcus aureus 770 assessed as time required to induce post antibiotic sub-MIC effect at 0.2 times MIC pre-exposed to Telavancin […] by plate counting method", "how_it_was_run": "(§4)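 PAE was first induced with 10× MIC for 1 h at 35°C (inoculum about 5 × 10^6 CFU/ml, Mueller-Hinton broth) and ended by 1:1,000 dilution. Cultures were then split and given 0.2, 0.3 or 0.4× MIC, with one tube left without drug. Viable counts were taken before exposure, after dilution, then every 2 h until McFarland no. 1 turbidity. Two separate experiments, each with a new inoculum.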"}, "[5]": {"test_system": "Enterococcus faecalis", "assay": "Antimicrobial activity against Enterococcus faecalis HMC 571 assessed as time required to induce sub-MIC effect at 0.2 times MIC exposed for 2 hrs by plate counting method", "how_it_was_run": "as §2"}, "[6]": {"test_system": "Staphylococcus aureus", "assay": "Antimicrobial activity against vancomycin-susceptible-, methicillin-resistant Staphylococcus aureus 1307 assessed as time required to induce post antibiotic sub-MIC effect at 0.2 times MIC pre-exposed to Telavancin […] by plate counting method", "how_it_was_run": "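After 1 h preexposure to 10× MIC at 35°C and 1:1,000 dilution, cultures were split, and drug was re-added to final 0.2, 0.3 or 0.4× MIC, with a drug-free tube. Viable counts were taken every 2 h until McFarland 1 turbidity. Duration was derived from log10 CFU/ml versus time curves. Two experiments were run, each with a new inoculum.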"}, "[7]": {"test_system": "Staphylococcus aureus", "assay": "Antimicrobial activity against vancomycin-susceptible-, methicillin-resistant Staphylococcus aureus 1130 assessed as post-antibiotic effect at 10 times MIC pre-exposed to Telavancin for 1 hr by plate counting method", "how_it_was_run": "(§5)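 Direct colony suspensions (~5 × 10^6 CFU/ml) were exposed to 10× MIC for 1 h at 35°C with shaking in Mueller-Hinton broth, then diluted 1:1,000 to remove drug. Viable plate counts were taken before exposure, at 0 h, then every 2 h until turbidity reached McFarland 1. PAE = T − C, the time for counts to rise 1 log10 versus the unexposed control. Two separate experiments were run.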"}, "[8]": {"test_system": "Streptococcus agalactiae", "assay": "Antimicrobial activity against Streptococcus agalactiae HMC 5 by microdilution method"}, "[9]": {"test_system": "Staphylococcus aureus", "assay": "Antimicrobial activity against vancomycin-susceptible-, methicillin-resistant Staphylococcus aureus 1306 assessed as time required to induce sub-MIC effect at 0.2 times MIC exposed for 2 hrs by plate counting method", "how_it_was_run": "(§6)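 Sub-MIC effect: cultures not preexposed to drug were diluted and handled as in the PA-SME procedure in Mueller-Hinton broth with final 0.2, 0.3 or 0.4× MIC, plus a drug-free control. Viable plate counts were taken every 2 h until McFarland 1 turbidity. Duration was derived from growth curves. Two experiments were run, each with a new inoculum.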"}, "[10]": {"test_system": "Staphylococcus aureus", "assay": "Antimicrobial activity against heterogenous vancomycin-intermediate-, methicillin-resistant Staphylococcus aureus 618 assessed as time required to induce post antibiotic sub-MIC effect at 0.4 times MIC […] by plate counting method", "how_it_was_run": "as §4"}, "[11]": {"test_system": "Staphylococcus aureus", "assay": "Antimicrobial activity against vancomycin-susceptible-, methicillin-resistant Staphylococcus aureus ATCC 33591 assessed as time required to induce sub-MIC effect at 0.2 times MIC exposed for 2 hrs by plate counting method", "how_it_was_run": "as §6"}, "[12]": {"test_system": "Staphylococcus aureus", "assay": "Antimicrobial activity against vancomycin-intermediate-, methicillin-resistant Staphylococcus aureus 1287 assessed as time required to induce sub-MIC effect at 0.4 times MIC […] by plate counting method", "how_it_was_run": "as §3"}, "[13]": {"test_system": "Staphylococcus aureus", "assay": "Antimicrobial activity against heterogenous vancomycin-intermediate-, methicillin-resistant Staphylococcus aureus 618 assessed as time required to induce post antibiotic sub-MIC effect at 0.3 times MIC […] by plate counting method", "how_it_was_run": "as §4"}, "[14]": {"test_system": "Staphylococcus aureus", "assay": "Antimicrobial activity against vancomycin-intermediate-, methicillin-resistant Staphylococcus aureus 770 assessed as time required to induce sub-MIC effect at 0.4 times MIC exposed for 2 hrs by plate counting method", "how_it_was_run": "as §6"}, "[15]": {"test_system": "Staphylococcus aureus", "assay": "Antimicrobial activity against vancomycin-susceptible-, methicillin-resistant Staphylococcus aureus 1306 assessed as post-antibiotic effect at 10 times MIC pre-exposed to Telavancin for 1 hr by plate counting method", "how_it_was_run": "as §5"}, "[16]": {"test_system": "Staphylococcus aureus", "assay": "Antimicrobial activity against vancomycin-susceptible-, methicillin-resistant Staphylococcus aureus ATCC 33591 assessed as time required to induce sub-MIC effect at 0.3 times MIC exposed for 2 hrs by plate counting method", "how_it_was_run": "as §6"}, "[17]": {"test_system": "Staphylococcus aureus", "assay": "Antimicrobial activity against vancomycin-susceptible-, methicillin-resistant Staphylococcus aureus 1306 assessed as time required to induce sub-MIC effect at 0.3 times MIC exposed for 2 hrs by plate counting method", "how_it_was_run": "as §6"}, "[18]": {"test_system": "Staphylococcus aureus", "assay": "Antimicrobial activity against heterogenous vancomycin-intermediate-, methicillin-resistant Staphylococcus aureus 618 assessed as time required to induce post antibiotic sub-MIC effect at 0.2 times MIC pre-exposed to Telavancin […] by plate counting method", "how_it_was_run": "as §4"}, "[19]": {"test_system": "Staphylococcus aureus", "assay": "Antimicrobial activity against vancomycin-susceptible-, methicillin-resistant Staphylococcus aureus 1307 assessed as time required to induce sub-MIC effect at 0.4 times MIC exposed for 2 hrs by plate counting method", "how_it_was_run": "as §6"}, "[20]": {"test_system": "Streptococcus pyogenes", "assay": "Antimicrobial activity against Streptococcus pyogenes HMC 414 assessed as time required to induce post antibiotic sub-MIC effect at 0.4 times MIC […] by plate counting method", "how_it_was_run": "as §1"}},
  "data": [
    {"compound": "CCCCCCCCCCNCCN[C@@]1(C)C[C@H](O[C@H]2[C@H](Oc3c4cc5cc3Oc3ccc(cc3Cl)[C@@H](O)[C@@H](NC(=O)[C@@H](CC(C)C)NC)C(=O)N[C@@H](CC(N)=O)C(=O)N[C@H]5C(=O)N[C@H]3C(=O)N[C@H](C(=O)N[C@H](C(=O)O)c5cc(O)c(CNCP(=O)(O)O)c(O)c5-c5cc3ccc5O)[C@H](O)c3ccc(c(Cl)c3)O4)O[C@H](CO)[C@@H](O)[C@@H]2O)O[C@@H](C)[C@H]1O", "note": "[TELAVANCIN]", "values": [
      {"measurement": "PAE", "setting": "[1]", "result": 0.8, "unit": "h"},
      {"measurement": "PAE", "setting": "[2]", "result": 9.6, "unit": "h"},
      {"measurement": "PAE", "setting": "[3]", "result": 0.4, "unit": "h"},
      {"measurement": "PAE", "setting": "[4]", "result": 3.8, "unit": "h"},
      {"measurement": "PAE", "setting": "[5]", "result": 0.1, "unit": "h"},
      {"measurement": "PAE", "setting": "[6]", "result": 6, "unit": "h"},
      {"measurement": "PAE", "setting": "[7]", "result": 1.4, "unit": "h"},
      {"measurement": "MIC", "setting": "[8]", "result": 0.12, "unit": "µg/mL"},
      {"measurement": "PAE", "setting": "[9]", "result": 0.7, "unit": "h"},
      {"measurement": "PAE", "setting": "[10]", "result": 10.3, "unit": "h"},
      {"measurement": "PAE", "setting": "[11]", "result": 0.3, "unit": "h"},
      {"measurement": "PAE", "setting": "[12]", "result": 0.8, "unit": "h"},
      {"measurement": "PAE", "setting": "[13]", "result": 8.3, "unit": "h"},
      {"measurement": "PAE", "setting": "[14]", "result": 0.8, "unit": "h"},
      {"measurement": "PAE", "setting": "[15]", "result": 1.8, "unit": "h"},
      {"measurement": "PAE", "setting": "[16]", "result": 1.4, "unit": "h"},
      {"measurement": "PAE", "setting": "[17]", "result": 5.1, "unit": "h"},
      {"measurement": "PAE", "setting": "[18]", "result": 5.7, "unit": "h"},
      {"measurement": "PAE", "setting": "[19]", "result": 6.3, "unit": "h"},
      {"measurement": "PAE", "setting": "[20]", "result": "> 10.7", "unit": "h"}
    ]}
  ]
}
